This sample holds only a part of the variants without activity.
B1: tRNA (parent)
chain: GUUCCGUUGGCGUAAUGGUAACGCGUCUCCCUCCUAAGGAGAAGACUGCGGGUUCGAGUCCCGUACGGAACG

Variants of: B1
Assay: yeast fitness relative to wild type (ratio to wild type); higher = fitter; tRNA-Arg(CCU), competitive growth, 37 C, YPD
How it was run: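 Variants of the tRNA-Arg(CCU) gene were chemically synthesised with a 3% per-site mutation rate across 69 sites and placed at the native genomic locus in Saccharomyces cerevisiae. Six parallel replicates of the pooled strains were competed in YPD at 37°C for 24 hours, and gene amplicons from the start and end populations were read by 100-nucleotide paired-end sequencing. Darwinian fitness relative to wild type was derived from changes in genotype frequencies. Genotypes required ≥ 100 starting reads, and estimates < 0.5 were set to 0.5.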

Question: For GUUCUGUUGACGUAAUGGUAACGCGUCUCCCUCCUAACGAGAAGACUGCGGGUUCGAGUCCCGUACGGAACG, which yeast fitness is on record?
Answer: The yeast fitness was no more than 0.5.

Question: Which yeast fitness does the source give for GUUCUGUUGCCGUAAUGGUAACGCGUCUCCCUCAUAAGGAGAAGACUGCGGGUUCGUGUCCCGUACCGAACG here?
Answer: Its yeast fitness is no more than 0.5.

Question: With GUUCUGUUAGCGUAAUGGUAACGCGUCUCCCUCCUAAGGAGACGACUGCGGGUUCGAGUCCCGUACGGAACG as the variant, how does the yeast fitness read?
Answer: Its yeast fitness is 0.653.

Question: With GUUCUGUUAGCGAAAUGGUAACGCGUCUCCCUCCUAAGGAGAAGACUGCGGGUUCGAGUCCCGUACGGAACG as the variant, how does the yeast fitness read?
Answer: Its yeast fitness is 0.882.

Question: For GUUCUGUUGACGUAAUGGUAAUGCGUCUCCCUCCUAAGGGGAAGACUGCGGGUUCCAGUCCCGUAAGGAACG, which yeast fitness is on record?
Answer: The yeast fitness was no more than 0.5.

Question: With GUUCUGUUGACGUAAUGGUAGCGCGUCUCCCUCCUAAGGUGAAGACUGCGGGUUCGAGUCCCGUACGGAACG as the variant, how does the yeast fitness read?
Answer: The yeast fitness was no more than 0.5.

Question: Which yeast fitness does the source give for GUUCUGUUGCCGUAAUGGUAUUGCGUCUCCCCCCUAAGGAGAAGAUUGCGGGUUCGAGUCGCGUACGGAACG here?
Answer: Its yeast fitness is no more than 0.5.

Question: Which yeast fitness does the source give for GUUCUGUUGACGUAAUGGUCACGCGUCUCCCUCCUAAGGAAAAGAGUACGGGUCUGAGUCCCGUACGGACCG here?
Answer: Its yeast fitness is 0.647.

Question: With GUUCUGUUGACGUAAUGGUAACGCGUCUCCCUCCUAAGGAGAAGACUGCGGGUUCGAGUCCGGUAGGGAACG as the variant, how does the yeast fitness read?
Answer: The yeast fitness was no more than 0.5.

Question: For GUUCUGUUACCAUAAUGGUAACGCAUCUCCCUGCUAAGAAGAAGACUGCGGGUUCGAGUCCCGUACGGAACG, which yeast fitness is on record?
Answer: The yeast fitness was no more than 0.5.

Question: For GUUCUGUUAGCGUAAUGGUAACGCGCCUCCCUCCUAAGGAGAAGACUGCGGGUUCGAGUCCCGUACUGAACG, which yeast fitness is on record?
Answer: The yeast fitness was no more than 0.5.

Question: With GUUCUGUUCGCGUAAUGGUAACGCGUCUCCCUCCUAAGGAGAAGACUGCGGGUUCGAGUCCCGAACGGAACG as the variant, how does the yeast fitness read?
Answer: The yeast fitness was 0.577.

Question: With GUUCUGUUGCCGUAAUGGUAACGCGUCUCCCUCCUAAGCAGAAGACUGCGAGUUCGAGUCCCGUACGGAACG as the variant, how does the yeast fitness read?
Answer: Its yeast fitness is no more than 0.5.

Question: Which yeast fitness does the source give for GUUCUGUUGACGUAAUGGUAGCGCGUCUCCCUCCUAAGGAGAAGACUGCGGGUUCGAGUCCCGUACGGAACG here?
Answer: Its yeast fitness is 0.59.

Question: Which yeast fitness does the source give for GUUCUGUUGGCGUAAUAGUAACGCGUCUCCCUCCUAAGGAGAAGACUGGGGGUUCGAGUACCGUACGGAACG here?
Answer: The yeast fitness was no more than 0.5.

Question: For GUUCUGUUAGCGUAAUGGUAACGCGUCUCCCUCCUAAGGAGAAGACUGCGGGUUCGAGUCCCGUGCGGAACG, which yeast fitness is on record?
Answer: Its yeast fitness is 0.736.

Question: For GUUCUGUUGGCAUAAUGGUAACGCGUCUCCCUCCUAAGGAGAAGACUGUGGGUUCGAGUCCCGUACGGAACG, which yeast fitness is on record?
Answer: Its yeast fitness is 0.612.

Question: Which yeast fitness does the source give for GUUCUGUUCGGGUAAUGGUAACGAGGCUCCCUCCUAAGGAGAAGACUGCGGGUUCGAGUCCCGUACGACACG here?
Answer: Its yeast fitness is no more than 0.5.

Question: For GUUCUGUUGGCCUAAUGGUAACGCGUCUCCCUCCUAAGGAGAGGACUGCGGGUUCAAGUCCCGUACGGAACG, which yeast fitness is on record?
Answer: Its yeast fitness is no more than 0.5.

Question: Which yeast fitness does the source give for GUUCUGUUGACGUAAUGGUGACGCGUCUCCCUCCUUAGGAGACGACUGCGGGUUCGAGUCCCGUACGGAACG here?
Answer: The yeast fitness was no more than 0.5.

Question: Which yeast fitness does the source give for GUUCUGUUAGCGUAAUGGUAGCGCGUCUCCCUCCUAAGGAGAAGACUGCGGGUUUGAGUCCCGUACGGAACG here?
Answer: Its yeast fitness is no more than 0.5.

Question: Which yeast fitness does the source give for GUUCUGUUGGCGUAAUAGUAACGCGUCUCCCUCCUUAGGAGAAGACAGCGGGUUCGAGUCCCGUACGGAACG here?
Answer: The yeast fitness was no more than 0.5.

Question: With GUUCUGUUGCCGUAAUGGUAACGCGUCUCCCUUCUAAGGAGAAGAGUGCGGGUUCGAGUCCCGUACGGAACG as the variant, how does the yeast fitness read?
Answer: The yeast fitness was no more than 0.5.

Question: For GUUCUGUUGCCGUAAUGGUAACGCGUCUCUCUCCUAAGGAGAAGACUGCGGGUUCGAGUCCCGUACGGAACG, which yeast fitness is on record?
Answer: Its yeast fitness is no more than 0.5.

Question: With GUUCUGUUGCCGUAAUGGUAACGCGUCUCACUCCUUAGGAGCAGACUGCGGGUUCGAGUCCCGAAGGGUACG as the variant, how does the yeast fitness read?
Answer: Its yeast fitness is no more than 0.5.

Question: Which yeast fitness does the source give for GUUCUGUUGGCGUAAUAGUAGCGCGUCUCCCUCCUAGGCAGAACAAUGCGGGUCCGAGUCCCGUCCGGAACG here?
Answer: The yeast fitness was no more than 0.5.

Question: For GUUCUGUUGGCAUAAUGGUAACGCGUCUCCCUCCUAAGGAGAAGACUGCGGCUUCGAGUCCCGUACGGAUCG, which yeast fitness is on record?
Answer: Its yeast fitness is no more than 0.5.

Question: For GUUCUGUUGGCCUAAUGGUACCGAGUCUCCCUCCUAAGGACAAGACUGCAGGAUCGAGUCCCGUACGGAACG, which yeast fitness is on record?
Answer: Its yeast fitness is no more than 0.5.

Question: For GUUCUGUUGACGUAAUGGUAACGCGUCUCCCUCCUAAGGAGAAGAAUGCGGGUUCGAGUCCCGUACGGAACG, which yeast fitness is on record?
Answer: Its yeast fitness is no more than 0.5.

Question: With GUUCUGUUAGCGUAAUGGUAACGCGUCUCCCUCCUAAGGAGAAGACUGCGGGUUCGAGUCCCGUACAGAACG as the variant, how does the yeast fitness read?
Answer: Its yeast fitness is 1.05.

Question: For GUUCUGUUGACGUAAUGGUAACGCGUGUCCCUCCGAAGGAGAAAACUGCGGGUUCGAGUCCCGUACGGAACG, which yeast fitness is on record?
Answer: Its yeast fitness is no more than 0.5.

Question: For GUUCUUUUGGUGUAGUGGUAACGCGUCUCCCUCCUAAGGAGAAGACUCCGGGUUCGAGUCCCGUACGGAACG, which yeast fitness is on record?
Answer: Its yeast fitness is no more than 0.5.

Question: With GUUCUGUUAGCGUAAUGGUAACGCGUCUCCAUCCUAAGGAGAAGACUGCGGGUUCGCGUCCCGUAAGGUACG as the variant, how does the yeast fitness read?
Answer: Its yeast fitness is no more than 0.5.

Question: Which yeast fitness does the source give for GUUCUGUUGACGUAAUGGUAACGCGUCUCCCUCCUAAGGAGAAGACUGCGGGUCCGGGUCCCGUACGGAACG here?
Answer: The yeast fitness was no more than 0.5.

Question: Which yeast fitness does the source give for GUUCUCUUGGCGUAAUGGCAACGCCUCGCCCUCCUAAGGAGAAGACUGCGGGUUCGAGUCCAGUACGGAACG here?
Answer: The yeast fitness was 0.747.

Question: With GUUCUGUUAGCGUAAUGGUAACGCGUCUCCCUCCUAAGGAGAAGACUGCGCCUUCGAGUCCCGUACGGAACG as the variant, how does the yeast fitness read?
Answer: Its yeast fitness is no more than 0.5.

Question: Which yeast fitness does the source give for GUUCUGUUGGCCUAAUGGUACCGAGUCUCCCUCCUAAGGACAAGACUGCGGGAUCGAGUCCCGUACGGAACG here?
Answer: The yeast fitness was no more than 0.5.

Question: For GUUCUGUUGACGUAAUGGUAACGCGUGUCCCUCCUAAGGAGAAGACUGCGGGUUCGAGUCCCGUACGGAACG, which yeast fitness is on record?
Answer: Its yeast fitness is no more than 0.5.

From the RNAGym collection of RNA variant scans (doi:10.1126/science.aae0568)
